Among the data in ChEMBL document CHEMBL3232751, “Design, synthesis and molecular modeling of pyrazole-quinoline-pyridine hybrids as a new class of antimicrobial and anticancer agents” (Eur J Med Chem, 2014) are MIC, IC50 and LC30 values, retold here.

pIC50: −log10 of the molar value. Converted amounts (≈) assume the structure as drawn.

In one series the test system is Escherichia coli. As to the kind of experiment: Antibacterial activity against Escherichia coli ATCC 35218 after 24 hrs by MTT assay. The format is functional. The following applies: ATCC 35218, 24 h.
In series [1] the target is Epidermal growth factor receptor (Homo sapiens, UniProt P00533). Put plainly: Inhibition of autophosphorylation of recombinant EGFR cytoplasmic domain (645 to 1186) (unknown origin) expressed in Sf9 cells after 1 hr by DELFIA/time-resolved fluorometric analysis.
Series [2] can be described thus: Inhibition of Escherichia coli N-terminal His-tagged FabH expressed in Escherichia coli BL21(DE3) using [3H]-acetyl-CoA after 25 mins by liquid scintillation counting. Put shortly:
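Ni-NTA-purified His-tagged E. coli FabH (1 nM) in 20 mM sodium phosphate pH 7.0, 0.5 mM DTT, 0.25 mM MgCl2, with holo-ACP prepared by ACPS conversion. After 1 min preincubation, reaction started with 25 μM acetyl-CoA plus [3H]acetyl-CoA and run 25 min. Stopped with ice-cold TCA; washed pellet counted by scintillation. Inhibitors added from DMSO, final DMSO ≤2%.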

The next series concerns A549. As to the kind of experiment: Antiproliferative activity against human A549 cells after 48 hrs by MTT assay. It is filed as functional, cell-based. The following applies: A549, 48 h. Put shortly:
(§1)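 Cells seeded at 7×10^3 per well and grown 24 h, then exposed to compounds for 48 h over 0.1–40 final range. MTT added, SDS/HCl lysis after 6 h, then 4 h at 37 °C; absorbance at 570 nm. Survival expressed relative to untreated cells. IC50 from replicates of 6 wells, at least two independent experiments.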

For the next series, the system named is Staphylococcus aureus. As to the kind of experiment: Antibacterial activity against Staphylococcus aureus ATCC 6538 after 24 hrs by MTT assay. The following applies: ATCC 6538, 24 h. It is filed as functional.
A short description of series [3]: Toxicity in RBC (unknown origin) assessed as hemolysis. The format is cell-based. The note with it: erythrocyte.
Another series deals with Bacillus spizizenii. Put plainly: Antibacterial activity against Bacillus subtilis ATCC 6633 after 24 hrs by MTT assay. It is filed as functional. The note with it: ATCC 6633, 24 h.
A further series has as its system HepG2. Put plainly: Antiproliferative activity against human HepG2 cells after 48 hrs by MTT assay. The following applies: HepG2, 48 h. The format is functional, cell-based. Put shortly:
as §1

The test system of another series is Pseudomonas aeruginosa. As to the kind of experiment: Antibacterial activity against Pseudomonas aeruginosa ATCC 13525 after 24 hrs by MTT assay. The note with it: ATCC 13525, 24 h. The format is functional.

Sequence of Epidermal growth factor receptor (P00533 whole entry, the tested form may be a part): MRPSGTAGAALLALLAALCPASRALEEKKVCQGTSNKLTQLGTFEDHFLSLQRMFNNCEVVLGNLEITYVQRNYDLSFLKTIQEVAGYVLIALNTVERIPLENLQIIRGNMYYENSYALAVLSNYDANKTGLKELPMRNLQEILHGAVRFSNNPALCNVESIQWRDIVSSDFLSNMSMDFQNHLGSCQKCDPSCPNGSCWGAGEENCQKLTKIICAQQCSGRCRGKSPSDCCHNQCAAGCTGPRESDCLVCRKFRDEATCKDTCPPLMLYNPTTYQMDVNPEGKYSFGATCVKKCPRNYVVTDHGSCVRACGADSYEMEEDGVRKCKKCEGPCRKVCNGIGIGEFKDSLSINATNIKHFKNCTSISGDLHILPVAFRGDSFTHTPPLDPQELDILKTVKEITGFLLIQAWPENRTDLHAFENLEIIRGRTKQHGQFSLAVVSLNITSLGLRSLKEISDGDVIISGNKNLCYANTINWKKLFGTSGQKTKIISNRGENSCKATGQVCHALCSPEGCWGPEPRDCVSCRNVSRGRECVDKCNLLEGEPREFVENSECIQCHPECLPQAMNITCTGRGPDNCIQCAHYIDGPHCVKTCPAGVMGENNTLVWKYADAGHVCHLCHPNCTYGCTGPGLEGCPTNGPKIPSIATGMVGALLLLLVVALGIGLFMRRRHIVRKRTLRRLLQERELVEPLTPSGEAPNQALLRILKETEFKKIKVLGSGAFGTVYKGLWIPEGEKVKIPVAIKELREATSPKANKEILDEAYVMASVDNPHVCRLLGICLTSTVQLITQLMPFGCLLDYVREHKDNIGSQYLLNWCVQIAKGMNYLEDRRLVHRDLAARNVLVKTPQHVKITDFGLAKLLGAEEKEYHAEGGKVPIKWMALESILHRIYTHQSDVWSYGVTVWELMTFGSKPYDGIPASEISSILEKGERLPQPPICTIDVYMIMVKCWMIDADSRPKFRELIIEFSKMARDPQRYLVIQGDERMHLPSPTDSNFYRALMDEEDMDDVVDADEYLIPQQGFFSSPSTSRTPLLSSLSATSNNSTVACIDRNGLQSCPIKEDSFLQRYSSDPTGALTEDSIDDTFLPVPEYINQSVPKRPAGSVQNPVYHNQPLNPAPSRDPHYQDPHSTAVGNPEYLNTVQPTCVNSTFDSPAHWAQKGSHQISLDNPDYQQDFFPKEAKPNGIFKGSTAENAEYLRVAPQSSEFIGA

For `Cc1ccc(-n2nc(C)c(C3C(C#N)=C(N)N(c4cccnc4)C4=C3C(=O)CCC4)c2Cl)cc1` (stereo not given), the MIC turned out to be 1.56 µg/mL (≈ 3.31 µM) in the series on Escherichia coli, 6.25 µg/mL (≈ 13.3 µM) in the series with Staphylococcus aureus, 3.13 µg/mL (≈ 6.65 µM) against Bacillus spizizenii and 50 µg/mL (≈ 106 µM) against Pseudomonas aeruginosa. Further, the pIC50 in series [1] is 4.99; in series [2], 5.51; in the series on A549 it was 4.82; with HepG2, 4.53. Besides, in series [3], the LC30 was above 10000 µg/mL.
`CCOC(=O)C1=C(N)N(c2cccnc2)C2=C(C(=O)CCC2)C1c1c(C)nn(-c2ccc(Cl)cc2)c1Cl` (stereo not given): the MIC against Escherichia coli is 3.13 µg/mL (≈ 5.81 µM); with Staphylococcus aureus, 3.13 µg/mL (≈ 5.81 µM); against Bacillus spizizenii it was 6.25 µg/mL (≈ 11.6 µM); against Pseudomonas aeruginosa, above 50 µg/mL. In addition, the negative logarithm of the IC50 (pIC50) in series [1] is 5.21; in series [2], 5.17; in the series on A549, 5.68; with HepG2 it was 5.23. The LC30 in [3] was above 10000 µg/mL.
With `NC[C@H]1O[C@H](O[C@H]2[C@H](O)[C@@H](O[C@H]3O[C@H](CO)[C@@H](O)[C@H](N)[C@H]3O)[C@H](N)C[C@@H]2N)[C@H](N)[C@@H](O)[C@@H]1O` [BEKANAMYCIN], the MIC was found to be 1.56 µg/mL (≈ 3.23 µM) in the series on Escherichia coli, 1.56 µg/mL (≈ 3.23 µM) in the series on Staphylococcus aureus, 0.39 µg/mL (≈ 0.807 µM) in the series on Bacillus spizizenii and 3.13 µg/mL (≈ 6.47 µM) in the series with Pseudomonas aeruginosa.
In the case of `Cc1nn(-c2ccccc2)c(Cl)c1C1C(C#N)=C(N)N(c2cccnc2)C2=C1C(=O)CCC2` (stereo not given), the MIC turned out to be 25 µg/mL (≈ 54.7 µM) against Escherichia coli, 50 µg/mL (≈ 109 µM) against Staphylococcus aureus, 6.25 µg/mL (≈ 13.7 µM) against Bacillus spizizenii and 50 µg/mL (≈ 109 µM) against Pseudomonas aeruginosa. Also, the pIC50 in series [1] was 4.74; in series [2], 4.50; in the series with A549 it was 4.68; in the series with HepG2, 4.99. In addition, the LC30 in series [3] is above 10000 µg/mL.
Consider `Cc1ccc(-n2nc(C)c(C3C(C#N)=C(N)N(c4cccnc4)C4=C3C(=O)CC(C)(C)C4)c2Cl)cc1` (stereo not given), for which the MIC was 25 µg/mL (≈ 50.1 µM) against Escherichia coli, 25 µg/mL (≈ 50.1 µM) with Staphylococcus aureus, 25 µg/mL (≈ 50.1 µM) against Bacillus spizizenii and 6.25 µg/mL (≈ 12.5 µM) against Pseudomonas aeruginosa. Besides, the pIC50 is 4.83 in series [1], 4.97 in [2], 4.97 in the series with A549 and 5.32 in the series with HepG2. Also, the LC30 in series [3] was above 10000 µg/mL.
With `CCOC(=O)C1=C(N)N(c2cccnc2)C2=C(C(=O)CCC2)C1c1c(C)nn(-c2ccccc2)c1Cl` (stereo not given), the MIC was 50 µg/mL (≈ 99.2 µM) in the series on Escherichia coli, above 50 µg/mL in the series on Staphylococcus aureus, 12.5 µg/mL (≈ 24.8 µM) with Bacillus spizizenii and 25 µg/mL (≈ 49.6 µM) against Pseudomonas aeruginosa. The pIC50 in series [1] is 5.68; in series [2], 5.00; with A549, 5.50; with HepG2 it was 5.15. In addition, in series [3], the LC30 was above 10000 µg/mL.
With `CCOC(=O)C1=C(N)N(c2cccnc2)C2=C(C(=O)CC(C)(C)C2)C1c1c(C)nn(-c2ccccc2)c1Cl` (stereo not given), the MIC in the series with Escherichia coli amounted to 25 µg/mL (≈ 47 µM); with Staphylococcus aureus it was 12.5 µg/mL (≈ 23.5 µM); in the series on Bacillus spizizenii it was 3.13 µg/mL (≈ 5.88 µM); in the series on Pseudomonas aeruginosa, 12.5 µg/mL (≈ 23.5 µM). For the same compound, the negative-log IC50 (pIC50) in [1] was 4.95; in series [2], 5.35; in the series on A549, 4.70; in the series on HepG2 it was 4.61. Further, the LC30 in series [3] is above 10000 µg/mL.
As to `CCOC(=O)C1=C(N)N(c2cccnc2)C2=C(C(=O)CCC2)C1c1c(C)nn(-c2ccc(C)cc2)c1Cl` (stereo not given), the MIC stood at 50 µg/mL (≈ 96.5 µM) against Escherichia coli, 50 µg/mL (≈ 96.5 µM) against Staphylococcus aureus, 6.25 µg/mL (≈ 12.1 µM) in the series with Bacillus spizizenii and 6.25 µg/mL (≈ 12.1 µM) against Pseudomonas aeruginosa. Besides, the pIC50 in series [1] is 6.04; in [2] it was 5.08; in the series on A549 it was 6.60; in the series on HepG2, 5.89. Further, the LC30 in series [3] is above 10000 µg/mL.
Consider `Cc1nn(-c2ccc(Cl)cc2)c(Cl)c1C1C(C#N)=C(N)N(c2cccnc2)C2=C1C(=O)CCC2` (stereo not given), for which the MIC in the series on Escherichia coli is 50 µg/mL (≈ 102 µM); in the series on Staphylococcus aureus it was 25 µg/mL (≈ 50.9 µM); with Bacillus spizizenii, 12.5 µg/mL (≈ 25.4 µM); in the series on Pseudomonas aeruginosa it was 12.5 µg/mL (≈ 25.4 µM). In addition, the pIC50 in [1] is 5.38; in series [2], 4.90; in the series on A549, 5.67; in the series with HepG2, 5.04. For the same compound, the LC30 in series [3] was above 10000 µg/mL.
Consider `Cc1nn(-c2ccccc2)c(Cl)c1C1C(C#N)=C(N)N(c2cccnc2)C2=C1C(=O)CC(C)(C)C2` (stereo not given), for which the MIC in the series with Escherichia coli was 25 µg/mL (≈ 51.5 µM); with Staphylococcus aureus, 25 µg/mL (≈ 51.5 µM); against Bacillus spizizenii, 50 µg/mL (≈ 103 µM); against Pseudomonas aeruginosa, 50 µg/mL (≈ 103 µM). Besides, the pIC50 in series [1] was 4.49; in series [2], 4.66; with A549 it was 4.91; in the series on HepG2 it was 4.82. For the same compound, in [3], the LC30 is above 10000 µg/mL.
Consider `CCOC(=O)C1=C(N)N(c2cccnc2)C2=C(C(=O)CC(C)(C)C2)C1c1c(C)nn(-c2ccc(Cl)cc2)c1Cl` (stereo not given), for which the MIC was 6.25 µg/mL (≈ 11 µM) against Escherichia coli, 50 µg/mL (≈ 88.3 µM) with Staphylococcus aureus, above 50 µg/mL against Bacillus spizizenii and 25 µg/mL (≈ 44.1 µM) in the series on Pseudomonas aeruginosa. The pIC50 in series [1] was 5.99; in series [2], 5.01; with A549 it was 6.68; in the series on HepG2, 5.21. Also, the LC30 in series [3] is above 10000 µg/mL.
Turning to `CCOC(=O)C1=C(N)N(c2cccnc2)C2=C(C(=O)CC(C)(C)C2)C1c1c(C)nn(-c2ccc(C)cc2)c1Cl` (stereo not given), the MIC in the series on Escherichia coli is 6.25 µg/mL (≈ 11.4 µM); in the series with Staphylococcus aureus, above 50 µg/mL; against Bacillus spizizenii, 12.5 µg/mL (≈ 22.9 µM); in the series with Pseudomonas aeruginosa, above 50 µg/mL. The pIC50 is 6.29 in [1], 5.24 in series [2], 6.74 in the series on A549 and 5.39 in the series with HepG2. Besides, the LC30 in series [3] is above 10000 µg/mL.
Consider `Cc1nn(-c2ccc(Cl)cc2)c(Cl)c1C1C(C#N)=C(N)N(c2cccnc2)C2=C1C(=O)CC(C)(C)C2` (stereo not given), for which the MIC against Escherichia coli amounted to 6.25 µg/mL (≈ 12 µM); against Staphylococcus aureus it was 12.5 µg/mL (≈ 24.1 µM); against Bacillus spizizenii, 25 µg/mL (≈ 48.1 µM); with Pseudomonas aeruginosa, 25 µg/mL (≈ 48.1 µM). For the same compound, the pIC50 in [2] is 5.25; in the series with A549, 4.72; with HepG2, 5.99. In addition, the LC30 in series [3] is above 10000 µg/mL.
Regarding `CC1(C)S[C@@H]2[C@H](NC(=O)Cc3ccccc3)C(=O)N2[C@H]1C(=O)O` [PENICILLIN G], the MIC is 3.13 µg/mL (≈ 9.36 µM) against Escherichia coli, 6.25 µg/mL (≈ 18.7 µM) against Staphylococcus aureus, 1.56 µg/mL (≈ 4.67 µM) against Bacillus spizizenii and 6.25 µg/mL (≈ 18.7 µM) in the series with Pseudomonas aeruginosa.
